Data reported in ChEMBL document CHEMBL1687900, “Potent farnesyltransferase inhibitors with 1,4-diazepane scaffolds as novel destabilizing microtubule agents in hormone-resistant prostate cancer” (J Med Chem, 2011).
The source made the active and inactive calls. The calls are words filed in the database; no cut-off is given here.

Columns and labels:
[1] = Inhibition of FTase
In short: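 Partially purified recombinant yeast FTase (2.2 mg/mL stock) and dansyl-GCVLS peptide (2 μM solution) were used with inhibitor in DMSO. Buffer was 50 mM Tris/HCl pH 7.5, 5.5 mM DTT, 10 mM MgCl2, 10 μM ZnCl2 and 0.08% CHAPS. Reaction was started with 10 μM FPP solution (1:10 addition). Fluorescence (ex 340 / em 486 nm) was followed 15 min at 30 °C. Values are the mean of three determinations.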

[2] = tested on: PC-3; assay: Anticancer activity against hormone-resistant human PC3 cells assessed as cell proliferation after 72 hrs by MTT assay; assay type: functional, cell-based; conditions: PC-3, 72 h
In short: (§1)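 DU145 or PC3 cells (RPMI 1640, 10% FBS, 2 mM glutamine, 37 °C, 5% CO2) seeded at (1.6-1.8) 10^4 per well. After 72 h they were serum-deprived, and next day treated with various compound concentrations for 72 h. Viability was read by MTT (4 mg/mL, 4 h), SDS/HCl lysis and absorbance at 570 nm. Values come from at least three independent determinations.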

[3] = tested on: DU-145; assay: Anticancer activity against hormone-resistant human DU145 cells assessed as cell proliferation after 72 hrs by MTT assay; assay type: functional, cell-based; conditions: DU-145, 72 h; in short: as §1
[4] = tested on: DU-145; assay: Anticancer activity against hormone-resistant human DU145 cells assessed as cell proliferation at 100 uM after 72 hrs by MTT assay; assay type: functional; conditions: DU-145, 72 h
[5] = tested on: PC-3; assay: Anticancer activity against hormone-resistant human PC3 cells assessed as cell proliferation at 100 uM after 72 hrs by MTT assay; assay type: functional; conditions: PC-3, 72 h
[6] = tested on: PC-3; assay: Induction of disorganization of tubulin in human PC3 cells assessed as decrease in microtubulin mass at 18 uM by immunofluorescence microscopy; assay type: functional, cell-based
In short: (§2)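 PC3 cells were grown on poly-D-lysine coverslips overnight, synchronized, then exposed 24 h to compound or DMSO. They were fixed in 4% paraformaldehyde, permeabilized with 0.5% Triton X-100, and blocked 45 min in 5% BSA. Staining used Alexa 488 anti-α-tubulin (1/100). Microtubule network was examined by fluorescence microscopy.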

[7] = tested on: PC-3; assay: Induction of disorganization of tubulin in human PC3 cells assessed as microtubule bundles at 18 uM by immunofluorescence microscopy; assay type: functional, cell-based; in short: as §2
[8] = Apparent permeability across human Caco2 cells; assay type: ADME, cell-based; conditions: Caco-2
[9] = tested on: Liver microsomes; assay: Metabolic stability of the compound in human liver microsome assessed as compound remaining; assay type: ADME
In short: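 Metabolic stability was tested in human liver microsomes, expressed as percentage of parent compound remaining at assay end.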

[10] = tested on: PC-3; assay: Induction of disorganization of tubulin in human PC3 cells assessed as decrease in microtubulin mass at 32 uM by immunofluorescence microscopy; assay type: functional, cell-based; in short: as §2
[11] = tested on: PC-3; assay: Induction of disorganization of tubulin in human PC3 cells assessed as microtubule bundles at 32 uM by immunofluorescence microscopy; assay type: functional, cell-based; in short: as §2
[12] = tested on: PC-3; assay: Induction of disorganization of tubulin in human PC3 cells assessed as microtubule bundles at 21 uM by immunofluorescence microscopy; assay type: functional, cell-based; in short: as §2
[13] = tested on: PC-3; assay: Induction of disorganization of tubulin in human PC3 cells assessed as microtubule bundles at 75 uM after 24 hrs by immunofluorescence microscopy; assay type: functional, cell-based; in short: as §2
[14] = tested on: PC-3; assay: Anticancer activity against human PC3 cells xenografted mouse assessed as suppression of tumor at 30 mg/kg; assay type: functional
[15] = tested on: DU-145; assay: Anticancer activity against human DU145 cells xenografted mouse assessed as suppression of tumor at 30 mg/kg; assay type: functional

N#Cc1ccc(Cn2cncc2CN2CCC(c3ccccc3)N(C(=O)c3ccccc3-c3ccccc3)CC2)cc1 (configuration not stated)
IC50 [1]: 0.057 µM
IC50 [2]: 50 µM
IC50 [3]: 47 µM

CC(C)CC(=O)N1CCCN(Cc2cncn2Cc2ccc(C#N)cc2)CC1
inhibition at 100 µM [4]: 18%
IC50 [1]: 0.205 µM
inhibition at 100 µM [5]: 13%

N#Cc1ccc(Cn2cncc2CN2CCC(c3ccccc3)N(C(=O)c3ccccc3)CC2)cc1 (configuration not stated)
IC50 [1]: 0.079 µM
IC50 [2]: 80 µM
IC50 [3]: 75 µM

N#Cc1ccc(Cn2cncc2CN2CCCN(C(=O)c3ccncc3)CC2)cc1
inhibition at 100 µM [4]: 6%
IC50 [1]: 0.142 µM
inhibition at 100 µM [5]: 12%

N#Cc1ccc(Cn2cncc2CN2CCC(c3ccccc3)N(C(=O)c3ccc(Cl)cc3Cl)CC2)cc1 (configuration not stated)
inhibition at 100 µM [4]: 31%
IC50 [1]: 0.382 µM
IC50 [2]: 76 µM

N#Cc1ccc(Cn2cncc2CN2CCN(C(=O)c3cccc4ccccc34)CCC2c2ccccc2)cc1 (configuration not stated)
IC50 [1]: 0.018 µM
IC50 [2]: 77 µM
IC50 [3]: 48 µM

N#Cc1ccc(Cn2cncc2CN2CCN(C(=O)C3CCCCC3)CCC2c2ccccc2)cc1 (configuration not stated)
Activity [6]: Active
IC50 [1]: 0.007 µM
Activity [7]: Active
IC50 [2]: 18 µM
IC50 [3]: 29 µM
Papp [8]: 25.1 ×10⁻⁶ cm/s
Stability [9]: 2%

N#Cc1ccc(Cn2cncc2CN2CCC(c3ccccc3)N(C(=O)c3cccc4ccccc34)CC2)cc1 (configuration not stated)
IC50 [1]: 0.06 µM
IC50 [2]: 50 µM
IC50 [3]: 54 µM

N#Cc1ccc(Cn2cncc2CN2CCCN(C(=O)c3ccccc3F)CC2)cc1
inhibition at 100 µM [4]: 7%
IC50 [1]: 0.14 µM
inhibition at 100 µM [5]: 2%

N#Cc1ccc(Cn2cncc2CN2CCC(c3ccccc3)N(C(=O)C3CCCCC3)CC2)cc1 (configuration not stated)
IC50 [1]: 0.503 µM
inhibition at 100 µM [5]: 5%

N#Cc1ccc(Cn2cncc2CN2CCN(C(=O)C34CC5CC(CC(C5)C3)C4)CCC2c2ccccc2)cc1 (configuration not stated)
Activity [10]: Active
IC50 [1]: 0.006 µM
Activity [11]: Active
IC50 [2]: 32 µM
IC50 [3]: 32 µM
Papp [8]: 3.6 ×10⁻⁶ cm/s
Stability [9]: 3%

Cc1cccc(C(=O)N2CCCN(Cc3cncn3Cc3ccc(C#N)cc3)CC2)c1
inhibition at 100 µM [4]: 34%
IC50 [1]: 0.015 µM
inhibition at 100 µM [5]: 0%

CC(C)NCC(O)COc1cccc2ccccc12 (configuration not stated) [PROPRANOLOL]
Papp [8]: 41.1 ×10⁻⁶ cm/s

N#Cc1ccc(Cn2cncc2CN2CCCN(C(=O)C34CC5CC(CC(C5)C3)C4)CC2)cc1
IC50 [1]: 0.005 µM
Activity [12]: Active
IC50 [2]: 21 µM
IC50 [3]: 44 µM
Papp [8]: 28.8 ×10⁻⁶ cm/s
Stability [9]: 1%

N#Cc1ccc(Cn2cncc2CN2CCCN(C(=O)c3ccccc3)CC2)cc1
inhibition at 100 µM [4]: 24%
IC50 [1]: 0.008 µM
inhibition at 100 µM [5]: 22%

COc1cccc(C(=O)N2CCCN(Cc3cncn3Cc3ccc(C#N)cc3)CC2)c1OC
inhibition at 100 µM [4]: 44%
IC50 [1]: 0.043 µM
IC50 [2]: 80 µM

N#Cc1ccc(Cn2cncc2CN2CCCN(C(=O)c3cccc(-c4ccccc4)c3)CC2)cc1
IC50 [1]: 0.043 µM
IC50 [2]: 44 µM
IC50 [3]: 42 µM

N#Cc1ccc(Cn2cncc2CN2CCCN(C(=O)c3ccsc3)CC2)cc1
inhibition at 100 µM [4]: 3%
IC50 [1]: 0.042 µM
inhibition at 100 µM [5]: 4%

N#Cc1ccc(Cn2cncc2CN2CCCN(C(=O)c3ccccc3-c3ccccc3)CC2)cc1
IC50 [1]: 0.026 µM
IC50 [2]: 39 µM
IC50 [3]: 43 µM

N#Cc1ccc(Cn2cncc2CN2CCC(c3ccccc3)N(C(=O)C34CC5CC(CC(C5)C3)C4)CC2)cc1 (configuration not stated)
IC50 [1]: 0.017 µM
IC50 [2]: 41 µM
IC50 [3]: 42 µM

N#Cc1ccc(Cn2cncc2CN2CCCN(C(=O)c3ccc(-c4ccccc4)cc3)CC2)cc1
IC50 [1]: 0.153 µM
IC50 [2]: 50 µM
IC50 [3]: 47 µM

N#Cc1ccc(Cn2cncc2CN2CCN(C(=O)c3ccccc3-c3ccccc3)CCC2c2ccccc2)cc1 (configuration not stated)
IC50 [1]: 0.017 µM
IC50 [2]: 50 µM
IC50 [3]: 35 µM

N#Cc1ccc(Cn2cncc2CN2CCCN(C(=O)c3ccc(F)cc3)CC2)cc1
inhibition at 100 µM [4]: 27%
IC50 [1]: 0.069 µM
inhibition at 100 µM [5]: 40%

N#Cc1ccc(Cn2cncc2CN2CCN(C(=O)c3ccccc3)CCC2c2ccccc2)cc1 (configuration not stated)
IC50 [1]: 0.009 µM
IC50 [2]: 33 µM
IC50 [3]: 73 µM

N#Cc1ccc(Cn2cncc2CN2CCCN(C(=O)c3ccccc3Cl)CC2)cc1
IC50 [1]: 0.025 µM
IC50 [2]: 70 µM
IC50 [3]: 100 µM

CC[C@H](C)[C@@H](CO[C@@H](Cc1ccccc1)C(=O)N[C@@H](CCS(C)(=O)=O)C(=O)OC(C)C)NC[C@@H](N)CS
IC50 [1]: 0.027 µM
IC50 [2]: 75 µM
Activity [13]: Active
inhibition in vivo at 30 mg/kg [14]: 87%
IC50 [3]: 78 µM
inhibition in vivo at 30 mg/kg [15]: 85%

N#Cc1ccc(Cn2cncc2CN2CCCN(C(=O)c3ccc4ccccc4c3)CC2)cc1
IC50 [1]: 0.035 µM
IC50 [2]: 47 µM
IC50 [3]: 52 µM

N#Cc1ccc(Cn2cncc2CN2CCCN(C(=O)c3ccccc3Br)CC2)cc1
inhibition at 100 µM [4]: 17%
IC50 [1]: 0.064 µM
inhibition at 100 µM [5]: 15%

N#Cc1ccc(Cn2cncc2CN2CCCN(C(=O)c3cccc4ccccc34)CC2)cc1
IC50 [1]: 0.039 µM
IC50 [2]: 65 µM
IC50 [3]: 44 µM

N#Cc1ccc(Cn2cncc2CN2CCCN(C(=O)C3CCCCC3)CC2)cc1
inhibition at 100 µM [4]: 23%
IC50 [1]: 0.024 µM
inhibition at 100 µM [5]: 20%

N#Cc1ccc(Cn2cncc2CN2CCCN(C(=O)Cc3cccc4ccccc34)CC2)cc1
IC50 [1]: 0.013 µM
IC50 [3]: 93 µM
inhibition at 100 µM [5]: 40%

CNC(=C[N+](=O)[O-])NCCSCc1ccc(CN(C)C)o1 [RANITIDINE]
Papp [8]: 0.7 ×10⁻⁶ cm/s

N#Cc1ccc(Cn2cncc2CN2CCN(C(=O)c3ccc(Cl)cc3Cl)CCC2c2ccccc2)cc1 (configuration not stated)
IC50 [1]: 0.021 µM
IC50 [2]: 38 µM
IC50 [3]: 44 µM

N#Cc1ccc(Cn2cncc2CN2CCCN(C(=O)c3ccc(Cl)cc3Cl)CC2)cc1
IC50 [1]: 0.041 µM
IC50 [2]: 26 µM
IC50 [3]: 45 µM

CC(CCc1ccccc1)NCC(O)c1ccc(O)c(C(N)=O)c1 (configuration not stated) [LABETALOL]
Papp [8]: 7.3 ×10⁻⁶ cm/s
